For seven compounds, Kd, IC50 and Activity results are on record in ChEMBL document CHEMBL1152777, “Potent non-benzoquinone ansamycin heat shock protein 90 inhibitors from genetic engineering of Streptomyces hygroscopicus” (J Med Chem, 2009).

pIC50, pKd: −log10 of the molar value. Activity calls are given as the source filed them. The rule behind the calls is not given here.

In data set [1] the target is T1, Heat shock protein HSP 90-alpha (Homo sapiens, UniProt P07900). Briefly: Binding affinity to human recombinant Hsp90alpha N-terminal domain by isothermal titration calorimetry. (In general: In ITC the heat of successive injections is recorded.)
In data set [2] the test system is SK-BR-3. Briefly: Cytotoxicity against human SKBR3 cells after 72 hrs. The data set is classed as functional, cell-based. Conditions: SK-BR-3, 72 h. In outline: (§1)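 Viability was read by CellTiter-Glo luminescent assay. Values are means of three independent determinations.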
Data set [3] concerns HCT-116. Briefly: Cytotoxicity against human HCT116 cells after 72 hrs. The data set is classed as functional, cell-based. Conditions: HCT-116, 72 h. In outline: as §1
In data set [4] the test system is MCF7. Briefly: Cytotoxicity against human MCF7 cells after 72 hrs. The format is functional, cell-based. The settings on record: MCF7, 72 h. Summed up:
as §1

Data set [5] in a line: Cytotoxicity against NQ01-deficient human MDA468 cells after 72 hrs. The data set is classed as functional, cell-based. Conditions: MDA-MB-468, 72 h. Summed up:
as §1

Data set [6] concerns NCI-H596. Briefly: Cytotoxicity against NQ01-deficient human NCI-H596 cells after 72 hrs. The format is functional, cell-based. Conditions: NCI-H596, 72 h. Summed up: as §1
Data set [7] relates to SK-OV-3. Briefly: Cytotoxicity against human SKOV3 cells after 72 hrs. The settings on record: SK-OV-3, 72 h. The format is functional, cell-based. Summed up:
as §1

Data set [8] concerns MCF7. Briefly: Cytotoxicity against human MCF7 cells after 72 hrs in presence of NQO1 inhibitor dicoumarol. Conditions: MCF7, 72 h. The format is functional, cell-based. In outline: as §1
The subject of data set [9] is SK-BR-3. Briefly: Cytotoxicity against human SKBR3 cells after 72 hrs in presence of NQO1 inhibitor dicoumarol. The settings on record: SK-BR-3, 72 h. The data set is classed as functional, cell-based. Summed up:
as §1

Data set [10] has as its system COLO 205. Briefly: Antitumor activity against human COLO205 tumor bearing mouse assessed as reduction of tumor volume at 90 mg/kg, iv administered once daily for 5 days with 2 day interval for total 13 doses. Details: dose 90 mg/kg. The format is functional, organism-based. Summed up:
(§2)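 COLO205 tumor-bearing mice received iv doses of vehicle or test agent (15, 30 or 90 mg/kg) daily for 5 days, then a 2-day holiday, for 13 doses in total. Groups had 10 mice each. Tumor growth was followed over the dosing period and compared with vehicle.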

Data set [11] deals with COLO 205. Briefly: Antitumor activity against human COLO205 tumor bearing mouse assessed as reduction of tumor volume at 15 mg/kg, iv once daily for 5 days with 2 day interval for total 13 doses. Details: dose 15 mg/kg. The data set is classed as functional, organism-based. In outline:
as §2

Data set [12] relates to Mus musculus. Briefly: Toxicity in human COLO205 tumor bearing nu/nu mouse assessed as body weight change at 30 mg/kg, iv administered once daily for 5 days with 2 day interval for total 13 doses. The format is organism-based. Conditions: in vivo. The arrangement: dose 30 mg/kg, route intravenous.
Data set [13] deals with Mus musculus. Briefly: Toxicity in human COLO205 tumor bearing nu/nu mouse assessed as body weight change at 15 mg/kg, iv administered once daily for 5 days with 2 day interval for total 13 doses. The settings on record: in vivo. The format is organism-based. The arrangement: dose 15 mg/kg, route intravenous.
The test system of data set [14] is COLO 205. Briefly: Antitumor activity against human COLO205 tumor bearing mouse assessed as reduction of tumor volume at 30 mg/kg, iv administered once daily for 5 days with 2 day interval for total 13 doses. The format is functional, organism-based. The arrangement: dose 30 mg/kg. Summed up:
as §2

Data set [15] concerns the target T1, Heat shock protein HSP 90-alpha. Briefly: Binding affinity to human recombinant Hsp90alpha N-terminal domain by scintillation proximity assay.
Data set [16] concerns Mus musculus. Briefly: Inhibition of HSP90 in human COLO205 tumor bearing nu/nu mouse assessed as induction of HSP70 expression at 30 mg/kg, […] after 4 hrs by ELISA. The data set is classed as functional, organism-based. The arrangement: dose 30 mg/kg. In outline:
(§3)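 COLO205 xenograft mice were given a single dose. Tumors were harvested 4 or 24 h later and tumor lysates assayed by ELISA for Hsp70 or ErbB2 protein levels. Vehicle-dosed mice served as comparison.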

For data set [17], the system named is Mus musculus. Briefly: Inhibition of HSP90 in human COLO205 tumor bearing nu/nu mouse assessed as induction of HSP70 expression at 30 mg/kg, […] after 24 hrs by ELISA. The data set is classed as functional, organism-based. Details: dose 30 mg/kg. Summed up:
as §3
A general note: In an ELISA, binding on a coated surface is turned into a signal by an enzyme label.

Data set [18] deals with Mus musculus. Briefly: Inhibition of HSP90 in human COLO205 tumor bearing nu/nu mouse assessed as reduction of ErbB2 protein level at 30 mg/kg, […] after 4 hrs by ELISA. The format is functional, organism-based. Details: dose 30 mg/kg. In outline:
as §3

For data set [19], the system named is COLO 205. Briefly: Antitumor activity against human COLO205 tumor bearing mouse assessed as reduction of tumor volume dosed intravenously once daily for 5 days with 2 day interval for total 13 doses. The format is functional, organism-based. In outline:
as §2

Data set [20] relates to Mus musculus. Briefly: Inhibition of HSP90 in human COLO205 tumor bearing nu/nu mouse assessed as reduction of ErbB2 protein level at 30 mg/kg, iv after 24 hrs by ELISA.

In the case of `CO[C@H]1C[C@H](C)Cc2cc(ccc2O)NC(=O)/C(C)=C/CC[C@H](OC)[C@@H](OC(N)=O)/C(C)=C/[C@H](C)[C@H]1O`, the pKd in data set [1] is 9.10. The pIC50 in data set [2] is 6.08; in data set [3], 5.98; in data set [4] it was 6.21; in data set [5], 6.38; in data set [6], 5.92.

Take `CO[C@H]1C[C@H](C)Cc2cccc(c2)NC(=O)/C(C)=C/CC[C@H](OC)[C@@H](OC(N)=O)/C(C)=C/[C@H](C)[C@H]1O`: the negative-log Kd (pKd) in data set [1] was 8.27. Further, the pIC50 is 7.02 in data set [2]; 6.49 in data set [7]; 6.62 in data set [3]; 6.86 in [4]; 6.72 in data set [5]; 6.41 in data set [6].

As to `CO[C@H]1/C=C\C=C(/C)C(=O)NC2=CC(=O)C(NCCN(C)C)=C(C[C@@H](C)C[C@H](OC)[C@H](O)[C@@H](C)/C=C(\C)[C@@H]1OC(N)=O)C2=O` [ALVESPIMYCIN], the pIC50 in [8] is 6.06; in data set [9], 6.64; in data set [2], 7.24; in [7] it was 6.91; in [3] it was 7.24; in [4], 7.15. The pIC50 in [5] is 5.80; in data set [6] it was 5.96.

Turning to `CO[C@H]1/C=C\C=C(/C)C(=O)Nc2ccc(O)c(c2)C[C@@H](C)C[C@H](OC)[C@H](O)[C@@H](C)/C=C(\C)[C@@H]1OC(N)=O`, in [1], the pKd was 8.60. For the same compound, the negative-log IC50 (pIC50) was 7.08 in data set [2], 6.75 in data set [3], 6.80 in data set [5] and 6.49 in data set [6].

As to `CO[C@H]1/C=C\C=C(/C)C(=O)Nc2cc(Cl)c(O)c(c2O)C[C@@H](C)C[C@H](OC)[C@H](O)[C@@H](C)/C=C(\C)[C@@H]1OC(N)=O`, the pIC50 was 6.40 in data set [2]; 6.46 in [7]; 6.37 in data set [3]; 6.48 in [4]; 6.35 in [5]; 6.15 in data set [6].

For `C=CCNC1=C2C[C@@H](C)C[C@H](OC)[C@H](O)[C@@H](C)/C=C(\C)[C@H](OC(N)=O)[C@@H](OC)/C=C\C=C(/C)C(=O)NC(=CC1=O)C2=O` [TANESPIMYCIN], the pIC50 was 6.18 in data set [8]; 6.39 in data set [9]; 7.36 in [2]; 6.62 in data set [7]; 6.69 in data set [3]; 7.24 in data set [4]. Also, the values for the pIC50 in data set [5] and in data set [6] were 5.82 and 5.80, respectively. Moreover, the result in data set [10] and in data set [11] was Active.

Take `CO[C@H]1C[C@H](C)Cc2cc(cc(Cl)c2O)NC(=O)/C(C)=C/CC[C@H](OC)[C@@H](OC(N)=O)/C(C)=C/[C@H](C)[C@H]1O`: the Activity entry was “Non-toxic” in [12], “Non-toxic” in data set [13] and “Dose-dependent effect” in [19]. Moreover, the outcome in [14], in data set [16], in data set [17], in data set [18], in data set [11] and in [20] was Active. In addition, the pKd in [15] was 7.30. The pIC50 is 6.85 in [7], 6.92 in data set [3] and 7.05 in data set [5].

As a reminder, the pKd is the negative decadic logarithm of the Kd, by convention in mol/L. As a reminder, the pIC50 is −log10 of the IC50, conventionally taken in molar units.
